Measurements gathered from unrelated publications.
Lines come from different studies, so protocols differ.
Read-out: enzyme activity
Mode: inhibitor
RET: Proto-oncogene tyrosine-protein kinase receptor Ret (RET, Homo sapiens, UniProt P07949)

target	test	setting	inhibition [%]	Structure (SMILES)
RET	–	1 µM	34	COc1cc2ncnc(Nc3ccc(Oc4ccccc4)cc3C)c2cc1OC
RET	–	1 µM	< 10	CCCS(=O)(=O)Nc1ccc(F)c(C(=O)c2c[nH]c3ncc(-c4ccc(Cl)cc4)cc23)c1F
Proto-oncogene tyrosine-protein kinase receptor Ret (RET, Homo sapiens, UniProt P07949, V804L)	–	0.1 µM	2	COc1cc(-c2cc(-c3ccc(N4CCNCC4)cc3)cnc2N)cc(OC)c1OC
RET	–	1 µM	1	C=CC(=O)Nc1cc(Nc2nccc(Nc3cc(Cl)c(F)cc3C(C)(C)O)n2)c(OC)cc1N1CC[C@@H](N(C)C)C1
RET	radiometric	1 µM	98	CNC(=O)c1cc2c(Oc3ccc(NC(=O)C4(C(=O)Nc5ccc(F)cc5)CC4)cc3)ccnc2cc1OC
RET	–	0.4 µM	22	CNCc1ccc(-c2cc(-c3nc(-c4ccc(S(=O)(=O)C(C)C)cc4)cnc3N)on2)cc1
Proto-oncogene tyrosine-protein kinase receptor Ret (RET, Homo sapiens, UniProt P07949, Y791F)	–	1 µM	31	COc1cc2ncnc(Nc3ccc(Oc4ccccc4)c(C)c3C)c2cc1OC
RET	–	0.1 µM	0.2	CC/C(=N\NC(=O)NCc1cccc(O)c1)c1ccc(O)c(C)c1O
